Experimental data from different studies.
Protocols differ between the studies behind these lines.
Observed: cell growth or viability

Compound | cell line | assay | setting | endpoint | result
C#CCOc1ccc2oc(-c3ccc(OC)cc3)c(C(=O)OCC)c2c1CN1CCCCC1 | J774.A1 | resazurin | – | IC50 | 8.2 µM
FC(F)(F)c1ccc(-c2cc(CNc3cccc4cccnc34)on2)cc1 | DND41 | MTS | 72 h | IC50 | 82.3 µM
C[C@H]1CN(C)CCN1c1nccc(-c2noc3c2CCC[C@@]32CCCc3sc(N)c(C#N)c32)n1 | NCI-H727 | – | 5 days | EC50 | 0.304 µM
COc1cccc2c1C(=O)c1c(O)c3c(c(O)c1C2=O)C[C@@](O)(C(=O)CO)C[C@@H]3O[C@H]1C[C@H](N)[C@H](O)[C@H](C)O1 | SU-DHL10 | ATP luminescence | 72 h | IC50 | 0.32 µM
C[C@H]1CNCCN1c1nccc(-c2noc([C@@]3(C)CCCc4sc(N)c(C#N)c43)n2)n1 | NCI-H727 | – | 5 days | EC50 | > 1 µM
CCOC(=O)c1c(-c2ccc(OC)cc2)oc2ccc(OCc3cn(Cc4ccccc4)nn3)c(CN3CCCCC3)c12 | J774.A1 | resazurin | 18 h | IC50 | 37.9 µM
N/C(=N\O)c1ccc(-c2cc(CNc3cccc4cccnc34)on2)cc1 | DND41 | MTS | 72 h | IC50 | 2.3 µM
CCOc1ccc(-c2cc(C(=O)O)c(-c3ccc(Cl)cc3)o2)cc1 | WM 266-4 | MTT | 48 h | EC50 | 87 µM
C[C@H](Oc1nccc(-c2noc3c2CCC[C@@]32CCCc3sc(N)c(C#N)c32)n1)[C@@H]1CCCN1C | NCI-H727 | – | 5 days | EC50 | 0.109 µM
O=c1cc(OCc2cc(-c3ccccc3)no2)c2ccccc2o1 | DND41 | MTS | 72 h | IC50 | > 100 µM
COc1cc(C2C3=C(COC3=O)N(CCO)c3cc4c(cc32)CCC4)cc(OC)c1OC (centres unmarked) | MCF-12A | ATP luminescence | 48 h | IC50 | 5.5 µM
Cc1nc(Nc2ncc(C(=O)Nc3c(C)cccc3Cl)s2)cc(N2CC[C@H](O)C2)n1 | JeKo-1 | ATP luminescence | 72 h | IC50 | > 10 µM
c1ccc(-c2cc(CNc3cccc4cccnc34)on2)cc1 | DND41 | MTS | 72 h | IC50 | > 100 µM
C[C@H](Oc1nccc(-c2noc([C@@]3(C)CCCc4sc(N)c(C#N)c43)n2)n1)[C@@H]1CCCN1C | NCI-H727 | – | 5 days | EC50 | 0.271 µM
